In series [1] the test system is SK-BR-3. As to the kind of experiment: Antiproliferative activity against human SKBR3 cells. In kind it is functional, cell-based. Put shortly: (§1)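 Cells were grown in 1:1 Advanced DMEM/F12 with non-essential amino acids, 2 mM L-glutamine, penicillin/streptomycin and 10% FBS at 37 °C, 5% CO2. They were seeded at 2000/well and left to attach overnight, then exposed to serial compound dilutions (1% DMSO final) for 72 h. Viable cells were read with an […] proliferation kit and normalized to 1% DMSO controls (100%). IC50 came from separate triplicate experiments.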

Series [2] has as its target T1, Heat shock protein HSP90 (Homo sapiens, UniProt P07900+P08238). As to the kind of experiment: Inhibition of Hsp90 C-terminal domain in human MCF7 cells assessed as induction of CDK6 degradation at 0.5 to 5 fold antiproliferative EC50 after 24 hrs by Western blot analysis. The format is cell-based. Put shortly: (§2)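 MCF-7 cells, cultured as for proliferation, were treated for 24 h with compound in DMSO (1% final) or DMSO vehicle. Cells were harvested in cold PBS and lysed on ice for 1 h in RIPA with 1 mM PMSF, 2 mM orthovanadate and protease inhibitors. Lysates were cleared at 14000g, quantified by BCA, and 20 μg protein was run reducing, blotted to nitrocellulose and probed with specific antibodies plus HRP secondary, with chemiluminescent detection.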
In general terms: In western blotting, separated proteins are transferred to a membrane and probed.

The target in series [3] is T1, Heat shock protein HSP90. As to the kind of experiment: Inhibition of Hsp90 C-terminal domain in human MCF7 cells assessed as effect on heat shock response-induced Hsp90 level at 0.5 to 5 fold antiproliferative EC50 after 24 hrs by Western blot analysis. In kind it is cell-based. The conditions noted are these: mcf7, 24 h. Put shortly:
as §2

For series [4], the target named is T1, Heat shock protein HSP90. As to the kind of experiment: Inhibition of Hsp90 C-terminal domain in human MCF7 cells assessed as effect on heat shock response-induced Hsp70 level at 0.5 to 5 fold antiproliferative EC50 after 24 hrs by Western blot analysis. To be noted: mcf7, 24 h. The format is cell-based. Put shortly:
as §2

For series [5], the target named is T1, Heat shock protein HSP90. As to the kind of experiment: Inhibition of Hsp90 C-terminal domain in human MCF7 cells assessed as induction of Her2 degradation at 0.5 to 5 fold antiproliferative EC50 after 24 hrs by Western blot analysis. The format is cell-based. Put shortly:
as §2

Series [6] has as its target T1, Heat shock protein HSP90. As to the kind of experiment: Inhibition of Hsp90 C-terminal domain in human MCF7 cells assessed as induction of ERalpha degradation at 0.5 to 5 fold antiproliferative EC50 after 24 hrs by Western blot analysis. The format is cell-based. The method, boiled down: as §2
Another series concerns MCF7. As to the kind of experiment: Antiproliferative activity against human MCF7 cells after 72 hrs by MTS/PMS assay. The format is functional, cell-based. To be noted: MCF7, 72 h. The method, boiled down:
as §1

The subject of series [7] is SK-BR-3. As to the kind of experiment: Antiproliferative activity against human SKBR3 cells after 72 hrs by MTS/PMS assay. In kind it is functional, cell-based. The conditions noted are these: SK-BR-3, 72 h. Put shortly: as §1

The source made the active and inactive calls. The calls are words filed in the database; no cut-off is given here.

Broadly, the EC50 is the concentration that produces a half-maximal response. Low values mean higher potency in that assay, high ones lower potency in that assay. As to `COc1cccc(-c2cc(C(=O)Nc3cc4ccc(O[C@@H]5OC(C)(C)[C@H](OC)[C@@H](O)[C@H]5O)c(C)c4oc3=O)ccc2OC)c1`, a half-maximal response in the series on SK-BR-3 [1] (EC50) required 7 µM. This counts as single-digit micromolar.

Consider `COc1cccc(-c2cc(C(=O)Nc3cc4ccc(O[C@H]5CC[C@H](N)CC5)c(C)c4oc3=O)ccc2OC)c1`, for which the inhibition result at Heat shock protein HSP90 [2], at Heat shock protein HSP90 [5] and on Heat shock protein HSP90 [6] was “Active” in each case. Further, the “inhibition (INH)” value on Heat shock protein HSP90 [3] and at Heat shock protein HSP90 [4] was “Not Active” throughout.

As for `COc1cccc(-c2cc(C(=O)Nc3cc4ccc(OC5CCN(CCO)CC5)c(C)c4oc3=O)ccc2OC)c1`, the half-maximal effective concentration (EC50) in the series on MCF7 worked out at 1.9 µM; with SK-BR-3 [7], 2.1 µM.

For `COCCN1CCCC(Oc2ccc([C@H]3CC[C@H](NC(=O)c4ccc(OC)c(-c5cccc(OC)c5)c4)CC3)cc2)C1` (stereo partly drawn), the EC50 in the series with MCF7 worked out at 3 µM; in the series with SK-BR-3 [7], 0.9 µM.

`COc1cccc(-c2cc(C(=O)Nc3cc4ccc(O[C@H]5CC[C@H](N(C)C)CC5)c(C)c4oc3=O)ccc2OC)c1`: the inhibition entry on Heat shock protein HSP90 [2], at Heat shock protein HSP90 [5] and on Heat shock protein HSP90 [6] was “Active” each time. Further, the “inhibition (INH)” value on Heat shock protein HSP90 [3] and on Heat shock protein HSP90 [4] was “Not Active” throughout.

As for `COc1cccc(-c2cc(C(=O)N[C@H]3CC[C@H](c4ccc(OC5CCCN(CCO)C5)cc4)CC3)ccc2OC)c1` (stereo partly drawn), the EC50 was found to be 0.625 µM in the series on MCF7 and 0.45 µM in the series on SK-BR-3 [7].

In the case of `COc1cccc(-c2cc(C(=O)N[C@H]3CC[C@H](c4ccc(OC5CCN(CCO)CC5)cc4)CC3)ccc2OC)c1`, the concentration for a half-maximal effect (EC50) with MCF7 was found to be 0.38 µM; in the series on SK-BR-3 [7], 0.285 µM.

Turning to `COCCN1CCC(Oc2ccc3cc(NC(=O)c4ccc(OC)c(-c5cccc(OC)c5)c4)c(=O)oc3c2C)CC1`, the EC50 is 2.1 µM in the series with MCF7 and 4 µM in the series with SK-BR-3 [7].

In the case of `COCCN1CCCC(Oc2ccc3cc(NC(=O)c4ccc(OC)c(-c5cccc(OC)c5)c4)c(=O)oc3c2C)C1` (stereo not drawn), the EC50 worked out at 13.3 µM in the series with MCF7 and 7 µM with SK-BR-3 [7].

Molecule `CO[C@@H]1[C@@H](OC(N)=O)[C@@H](O)[C@H](Oc2ccc3c(O)c(NC(=O)c4ccc(O)c(CC=C(C)C)c4)c(=O)oc3c2C)OC1(C)C` [NOVOBIOCIN] registered an EC50 in the series on SK-BR-3 [1] of 700 µM.

`COc1cccc(-c2cc(C(=O)Nc3cc4ccc(OC5CCCN(CCO)C5)c(C)c4oc3=O)ccc2OC)c1` (stereo not drawn): the values for the EC50 in the series with MCF7 and with SK-BR-3 [7] were 2.66 µM and 1.7 µM, respectively.

On to `COCCN1CCC(Oc2ccc([C@H]3CC[C@H](NC(=O)c4ccc(OC)c(-c5cccc(OC)c5)c4)CC3)cc2)CC1`, for which the EC50 in the series on MCF7 was 0.52 µM; with SK-BR-3 [7], 0.363 µM.

On to `COc1cccc(-c2cc(C(=O)Nc3cc4ccc(O[C@H]5CC[C@@H](N)CC5)c(C)c4oc3=O)ccc2OC)c1`, for which the inhibition entry at Heat shock protein HSP90 [2], on Heat shock protein HSP90 [5] and at Heat shock protein HSP90 [6] was “Active” throughout. Moreover, the “inhibition (INH)” value at Heat shock protein HSP90 [3] and on Heat shock protein HSP90 [4] was “Not Active” in each case.

Values taken from ChEMBL document CHEMBL4118153, “Exploiting polarity and chirality to probe the Hsp90 C-terminus” (Bioorg Med Chem, 2018).
